From ChEMBL document CHEMBL3108678, “Isolation and synthesis of pulmonarins A and B, acetylcholinesterase inhibitors from the colonial ascidian Synoicum pulmonaria” (J Nat Prod, 2014)
The source made the active and inactive calls. The calls are words filed in the database; no cut-off is given here.

Assays:
[1] = system: Corynebacterium glutamicum; test: Antimicrobial activity against Corynebacterium glutamicum ATCC 13032 after 24 hrs; type: functional; conditions: ATCC 13032, 24 h
Outline: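 Broth microdilution in Mueller Hinton broth at 37 °C. Compounds were dissolved in water and tested from 8 to 500 μg/mL against log-phase bacteria at a start of about 5 × 10⁵ cells per well. Growth was followed by optical density, with cecropin B (25 μM) as positive control. MIC was taken as the lowest concentration giving no change in optical density after 24 h at 37 °C.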

[2] = system: A2058; test: Cytotoxicity against human A2058 cells; type: cell-based
[3] = system: MCF7; test: Cytotoxicity against human MCF7 cells; type: cell-based
[4] = system: Staphylococcus epidermidis; test: Antimicrobial activity against Staphylococcus epidermidis ATCC 35984 assessed as inhibition of biofilm formation; type: functional, organism-based
[5] = target: T1, Acetylcholinesterase (Electrophorus electricus, UniProt O42275); test: Noncompetitive inhibition of electric eel AChE using acetylthiocholine chloride as substrate after 5 mins by Dixon plot analysis
T1 sequence (O42275 whole entry): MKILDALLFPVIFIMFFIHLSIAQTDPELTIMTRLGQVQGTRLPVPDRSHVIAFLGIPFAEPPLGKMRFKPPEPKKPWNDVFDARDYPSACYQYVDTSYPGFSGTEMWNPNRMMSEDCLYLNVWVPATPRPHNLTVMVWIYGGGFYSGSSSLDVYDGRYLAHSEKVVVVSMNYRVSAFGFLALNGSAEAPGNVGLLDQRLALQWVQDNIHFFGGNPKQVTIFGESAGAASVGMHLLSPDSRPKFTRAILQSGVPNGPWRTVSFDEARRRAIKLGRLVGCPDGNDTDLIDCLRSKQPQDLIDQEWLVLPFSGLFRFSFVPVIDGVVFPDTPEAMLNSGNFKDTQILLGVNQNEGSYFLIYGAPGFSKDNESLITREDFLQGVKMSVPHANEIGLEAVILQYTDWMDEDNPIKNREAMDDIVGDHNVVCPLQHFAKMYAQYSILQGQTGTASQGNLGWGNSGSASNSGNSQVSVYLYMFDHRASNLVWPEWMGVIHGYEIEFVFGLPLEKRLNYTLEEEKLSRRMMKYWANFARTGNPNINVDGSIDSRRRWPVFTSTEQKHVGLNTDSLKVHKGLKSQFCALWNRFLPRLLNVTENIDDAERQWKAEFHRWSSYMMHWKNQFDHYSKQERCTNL

[6] = system: Staphylococcus aureus; test: Antimicrobial activity against Staphylococcus aureus ATCC 9144 at 8 to 500 ug/ml after 24 hrs; type: functional, organism-based
Outline: (§1)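 Broth microdilution in Mueller Hinton broth at 37 °C. Samples dissolved in H2O are mixed 1:1 with log-phase bacterial suspension, about 5 × 10⁵ cells per well, and tested at 8 to 500 μg/mL. Growth is followed by optical density. MIC is the lowest concentration giving no OD change after 24 h at 37 °C. Cecropin B (25 μM) serves as positive control.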

[7] = target: T1, Acetylcholinesterase; test: Inhibition of electric eel AChE using acetylthiocholine chloride as substrate after 5 mins by Ellman's method
[8] = system: Escherichia coli; test: Antimicrobial activity against Escherichia coli ATCC 25922 at 8 to 500 ug/ml after 24 hrs; type: functional, organism-based; outline: as §1
[9] = system: Pseudomonas aeruginosa; test: Antimicrobial activity against Pseudomonas aeruginosa ATCC 27853 at 8 to 500 ug/ml after 24 hrs; type: functional, organism-based; outline: as §1
[10] = system: HT-29; test: Cytotoxicity against human HT-29 cells; type: cell-based
[11] = system: MRC5; test: Cytotoxicity against human MRC5 cells; type: cell-based

For `COc1c(Br)cc(C(=O)OCC[N+](C)(C)C)cc1Br.[Cl-]`, the MIC [1] was 500 µg/mL, the Activity [2] was “Non-toxic” and the Activity [3] was “Non-toxic”. The inhibition [4] was “inactive”, the Ki [5] was 90 µM and the Activity [6] was “inactive”. For the same compound, the IC50 [7] was 105 µM, the Activity [8] was “inactive” and the Activity [9] was “inactive”. The Activity [10] was “Non-toxic” and the Activity [11] was “Non-toxic”.
With `COc1c(Br)cc(CC(=O)NCCCCC[N+](C)(C)C)cc1Br.[I-]` the MIC [1] was 250 µg/mL, the Activity [2] was “Non-toxic” and the Activity [3] was “Non-toxic”. The inhibition [4] was “inactive”, the Ki [5] was 20 µM and the Activity [6] was “inactive”. The IC50 [7] was 36 µM, the Activity [8] was “inactive” and the Activity [9] was “inactive”. For the same compound, the Activity [10] was “Non-toxic” and the Activity [11] was “Non-toxic”.
